PMI act hi M6P – PMI (human) activation, high substrate; coupled PMI enzyme assay, resazurin fluorescence, 20 min; stronger effect = higher value; 1 = untreated enzyme, 0 = substrate-free blank; 0.34% of 190,000 active; AID 1216; activation factor at 20 µM;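 active = activation factor of 2 or more at 20 µM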
Target sequence (P34949 whole entry, looked up): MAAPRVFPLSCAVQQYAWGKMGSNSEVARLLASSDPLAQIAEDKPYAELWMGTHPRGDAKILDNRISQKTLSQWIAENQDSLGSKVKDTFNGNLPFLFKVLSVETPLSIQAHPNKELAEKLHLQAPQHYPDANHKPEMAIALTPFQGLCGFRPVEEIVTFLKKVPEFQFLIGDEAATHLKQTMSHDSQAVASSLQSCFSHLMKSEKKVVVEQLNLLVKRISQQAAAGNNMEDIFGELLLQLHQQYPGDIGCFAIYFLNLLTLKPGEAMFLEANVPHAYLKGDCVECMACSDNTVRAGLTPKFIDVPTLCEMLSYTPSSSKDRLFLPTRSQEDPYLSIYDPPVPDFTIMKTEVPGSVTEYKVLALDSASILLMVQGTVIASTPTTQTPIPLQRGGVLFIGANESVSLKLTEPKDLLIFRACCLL
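Test system: Human PMI in coupled enzyme assay | Input: 15 ng/mL PMI | Medium: HEPES-buffered pH 7.4 with magnesium and detergent | Compound: One concentration, 20 µM, in 1% DMSO | Incubation: Enzyme reaction with compound 20 min at room temperature | Detection: Diaphorase-driven resazurin-to-resorufin fluorescence, excitation 544, emission 590 nm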
PMI act – phosphomannose isomerase (human) activation. P34949. purified human PMI, coupled resazurin fluorescence, 20 min; stronger effect = higher value; 1 = vehicle control, 0 substrate-free wells. activation factor at 20 µM. 0.005% of 190,000 active. AID 1214;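 active = activation factor of 2 or more at 20 µM, relative to plate controls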
HCT116 bCat-KO – beta-catenin-lacking colon tumor cell growth suppression. HCT116 beta-catenin knockout viability, CellTiter-Glo, 60 h; stronger effect = lower value. viability, % at 10 µM. 1.5% of 140,000 active. AID 818;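 active = viability at or under a set limit, the compound median less 4 SD, cut at about 6% in these data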
HCT116 PTEN-null – growth suppressors of cells with PTEN tumor suppressor deletion | HCT116 PTEN-null viability, CellTiter-Glo, 60 h; stronger effect = lower value | viability, % at 10 µM | 1.2% of 140,000 active | AID 827;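 active = viability at or below a set limit, 4 SD under the median of all tested compounds, cut at about 3.7% in these data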;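 note: PTEN knockout HCT116 line with beta catenin targeted HCT116 as companion control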
Lmaj promast – Leishmania major promastigote growth inhibition | inhibition, % at 10 µM | AID 1063 | 9% of 200,000 active | Leishmania major promastigotes, resazurin fluorescence viability; in the data active = inhibition above about 50%;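 note: promastigotes grown with compound for 44 hours at 28 °C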
Numbers stand for hits. An excerpt weighted towards active compounds, which were near 9.6% of everything screened.

`Cc1cccc(NCc2cc(Cl)ccc2O)n1` gave PMI act hi M6P inactive, PMI act inactive, HCT116 bCat-KO inactive, HCT116 PTEN-null inactive and Lmaj promast inactive.
`Cc1c(C(=O)Oc2cccc3cccnc23)cccc1[N+](=O)[O-]` gave PMI act hi M6P inactive, PMI act inactive and Lmaj promast 98.
`CN(C)C(=O)N1CCCC(C(=O)NCc2ccc(F)cc2Cl)C1` (stereo not given) gave PMI act hi M6P inactive, PMI act inactive, HCT116 bCat-KO inactive, HCT116 PTEN-null inactive and Lmaj promast inactive.
O=C(Nc1ncc(S(=O)(=O)c2ccc([N+](=O)[O-])cc2)s1)c1ccc2ccccc2c1 was read as PMI act hi M6P inactive, PMI act inactive, HCT116 bCat-KO inactive, HCT116 PTEN-null inactive and Lmaj promast 99.
COc1ccc(C(=O)CSc2ccccc2C(=O)O)cc1 was read as PMI act hi M6P inactive, PMI act inactive and Lmaj promast inactive.
Screening O=C1CC(C(=O)O)S/C(=N\NC(=O)c2ccc(F)cc2)N1 (stereo not given) returned PMI act hi M6P inactive, PMI act inactive, HCT116 bCat-KO inactive, HCT116 PTEN-null inactive and Lmaj promast 72.9.
For CC1=NOC(=O)/C1=C\c1ccc(-c2ccc(Br)cc2)o1 the results were PMI act hi M6P inactive, PMI act inactive and Lmaj promast 62.
For O=C(CSc1nncs1)NC(=O)NC1CCCC1 the results were PMI act hi M6P inactive, PMI act inactive and Lmaj promast inactive.
For COc1ccc2c(=O)c3c(=O)n(Cc4ccco4)c(-c4ccccc4)nc3oc2c1 the results were PMI act hi M6P inactive, PMI act inactive, HCT116 bCat-KO inactive, HCT116 PTEN-null inactive and Lmaj promast 62.
`O=C(CN1C(=O)CCC1=O)NNc1ccc2ccccc2c1` gave PMI act hi M6P inactive, PMI act inactive and Lmaj promast 96.
For Cc1nc(-c2ccccc2Cl)sc1C(=O)/C=C/N(C)C the results were PMI act hi M6P inactive, PMI act inactive and Lmaj promast inactive.
COc1ccccc1-n1cc(CN2CCCC(CO)(Cc3cccc(Cl)c3)C2)cn1 (stereo not given) was read as PMI act hi M6P inactive, PMI act inactive and Lmaj promast inactive.
For C[C@@H]1C=C(C(=O)NCc2ccccc2)O[C@H](OCc2ccc(CO)cc2)C1 the results were PMI act hi M6P inactive, PMI act inactive and Lmaj promast inactive.
Screening C=C(C)c1cccc(C(C)(C)NC(=O)Nc2ncccn2)c1 returned PMI act hi M6P inactive, PMI act inactive, HCT116 bCat-KO inactive, HCT116 PTEN-null inactive and Lmaj promast inactive.
`COc1ccc(-c2csc(/C(C#N)=C\c3cccc([N+](=O)[O-])c3)n2)cc1` gave PMI act hi M6P inactive, PMI act inactive, HCT116 bCat-KO inactive, HCT116 PTEN-null inactive and Lmaj promast inactive.
`COc1ccc(-c2csc(NS(=O)(=O)c3ccc([N+](=O)[O-])cc3)n2)cc1` gave PMI act hi M6P inactive, PMI act inactive, HCT116 bCat-KO inactive, HCT116 PTEN-null inactive and Lmaj promast inactive.
C=CCn1c(C)cc(C(=O)CSc2nc3ccccc3[nH]2)c1C was read as PMI act hi M6P inactive, PMI act inactive, HCT116 bCat-KO inactive, HCT116 PTEN-null inactive and Lmaj promast 70.
`COCc1nc2ccccc2n1Cc1cccc(C)c1` gave PMI act hi M6P inactive, PMI act inactive, HCT116 bCat-KO inactive, HCT116 PTEN-null inactive and Lmaj promast inactive.
CC(O)CNCc1ccc(-c2ccccc2)cc1 (stereo not given) was read as PMI act hi M6P inactive, PMI act inactive, HCT116 bCat-KO inactive, HCT116 PTEN-null inactive and Lmaj promast 89.1.
Screening CCOc1ccc(OCC)c(NS(=O)(=O)c2ccc3c(c2)CCN3C(=O)C2CCC2)c1 returned PMI act hi M6P inactive, PMI act inactive, HCT116 bCat-KO inactive, HCT116 PTEN-null inactive and Lmaj promast 99.3.
`COC(=O)c1ccc(NC(=O)NS(=O)(=O)c2ccc(C)cc2)cc1` gave PMI act hi M6P inactive, PMI act inactive, HCT116 bCat-KO inactive, HCT116 PTEN-null inactive and Lmaj promast inactive.
`CC(=O)N1N=C(c2ccco2)CC1c1ccc(Br)cc1` (stereo not given) gave PMI act hi M6P inactive, PMI act inactive, HCT116 bCat-KO inactive, HCT116 PTEN-null inactive and Lmaj promast inactive.
CSCCNC(=O)c1ccc(OC2CCN(CCc3ccccc3)CC2)cc1 was read as PMI act hi M6P inactive, PMI act inactive and Lmaj promast inactive.
CCCCn1c(=NC(=O)c2ccc3c(c2)OCO3)c(C#N)cc2c(=O)n3cccc(C)c3nc21 was read as PMI act hi M6P inactive, PMI act inactive, HCT116 bCat-KO inactive, HCT116 PTEN-null inactive and Lmaj promast 86.
CCOC(=O)C1=C(CSc2nc3ccccc3s2)NC(=O)NC1c1ccc(OC)cc1 (stereo not given) was read as PMI act hi M6P inactive, PMI act inactive, HCT116 bCat-KO 5.7, HCT116 PTEN-null inactive and Lmaj promast 62.
For Cc1ccc(SCC(=O)N2N=CCC2c2ccccc2)cc1 (stereo not given) the results were PMI act hi M6P inactive, PMI act inactive and Lmaj promast 84.
`CCOc1cc(NC(=S)Nc2ccc(Cl)cc2)c(OCC)cc1NC(C)=O` gave PMI act hi M6P inactive, PMI act inactive and Lmaj promast inactive.
COc1cc2c(cc1OC)C(c1ccc(-c3ccc(Cl)c(Cl)c3)o1)=NCC2 was read as PMI act hi M6P inactive, PMI act inactive, HCT116 bCat-KO 4.1, HCT116 PTEN-null 2.8 and Lmaj promast 71.
For COc1cccc(CNC(=O)c2cccc(Br)c2)c1 the results were PMI act hi M6P inactive, PMI act inactive, HCT116 bCat-KO inactive, HCT116 PTEN-null inactive and Lmaj promast 54.0.
C=CCc1ccccc1OCC(O)CN1CCN(c2ccc(C)cc2)CC1 (stereo not given) was read as PMI act hi M6P inactive, PMI act inactive, HCT116 bCat-KO inactive, HCT116 PTEN-null inactive and Lmaj promast 69.
Screening C/C(N)=C(/C#N)C(=O)CSc1nc2ccccc2n1CC(C)C returned PMI act hi M6P inactive, PMI act inactive and Lmaj promast inactive.
For Cc1ccc(C(=O)OCC(=O)c2c[nH]c3ccccc23)cc1 the results were PMI act hi M6P inactive, PMI act inactive, HCT116 bCat-KO inactive, HCT116 PTEN-null inactive and Lmaj promast inactive.
CN1CC(=O)NC1=NC(=O)C12CC3CC(CC(C3)C1)C2 was read as PMI act hi M6P inactive, PMI act inactive, HCT116 bCat-KO inactive, HCT116 PTEN-null inactive and Lmaj promast inactive.
`Cc1noc(C)c1S(=O)(=O)N1CCC(C(=O)NC2CCCc3ccccc32)CC1` (stereo not given) gave PMI act hi M6P inactive, PMI act inactive, HCT116 bCat-KO inactive, HCT116 PTEN-null inactive and Lmaj promast 60.2.
`Cc1ccc(CC2CC(=O)N(CCc3ccc4c(c3)OCO4)C2=O)cc1` (stereo not given) gave PMI act hi M6P inactive, PMI act inactive, HCT116 bCat-KO inactive, HCT116 PTEN-null inactive and Lmaj promast 60.
